Results from PMC5970965 (Prostaglandins & other lipid mediators, 2018).

Key:
rat sEH enzyme = target: T1, rat sEH enzyme (Rattus norvegicus, UniProt P80299); assay: rat sEH inhibition assay; type: biochemical
T1 sequence (P80299 1-554): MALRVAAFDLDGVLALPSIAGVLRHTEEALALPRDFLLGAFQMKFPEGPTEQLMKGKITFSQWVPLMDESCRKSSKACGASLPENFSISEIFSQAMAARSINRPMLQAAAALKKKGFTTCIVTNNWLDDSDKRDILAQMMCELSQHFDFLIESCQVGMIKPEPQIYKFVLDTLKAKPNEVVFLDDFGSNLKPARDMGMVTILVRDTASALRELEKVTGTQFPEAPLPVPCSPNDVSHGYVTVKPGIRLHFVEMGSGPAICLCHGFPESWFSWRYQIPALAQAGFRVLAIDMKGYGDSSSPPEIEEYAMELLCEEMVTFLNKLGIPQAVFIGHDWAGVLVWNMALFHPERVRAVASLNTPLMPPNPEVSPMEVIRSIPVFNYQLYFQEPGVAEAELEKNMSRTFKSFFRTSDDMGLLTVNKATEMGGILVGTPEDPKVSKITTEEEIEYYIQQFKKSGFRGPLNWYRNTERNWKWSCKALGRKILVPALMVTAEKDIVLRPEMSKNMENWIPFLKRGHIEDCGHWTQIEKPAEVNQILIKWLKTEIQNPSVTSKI

[1] = rat liver microsomal metabolic stability; type: in vitro ADME; conditions: for half-life / microsomal CLint: both, rat, rat liver microsomes; for microsomal CLint: app (rat liver microsomes)
Human sEH = target: T2, Human sEH (Homo sapiens, UniProt P34913); assay: human sEH inhibition assay, fluorescent substrate CMNPC; type: biochemical
T2 sequence (P34913 1-555): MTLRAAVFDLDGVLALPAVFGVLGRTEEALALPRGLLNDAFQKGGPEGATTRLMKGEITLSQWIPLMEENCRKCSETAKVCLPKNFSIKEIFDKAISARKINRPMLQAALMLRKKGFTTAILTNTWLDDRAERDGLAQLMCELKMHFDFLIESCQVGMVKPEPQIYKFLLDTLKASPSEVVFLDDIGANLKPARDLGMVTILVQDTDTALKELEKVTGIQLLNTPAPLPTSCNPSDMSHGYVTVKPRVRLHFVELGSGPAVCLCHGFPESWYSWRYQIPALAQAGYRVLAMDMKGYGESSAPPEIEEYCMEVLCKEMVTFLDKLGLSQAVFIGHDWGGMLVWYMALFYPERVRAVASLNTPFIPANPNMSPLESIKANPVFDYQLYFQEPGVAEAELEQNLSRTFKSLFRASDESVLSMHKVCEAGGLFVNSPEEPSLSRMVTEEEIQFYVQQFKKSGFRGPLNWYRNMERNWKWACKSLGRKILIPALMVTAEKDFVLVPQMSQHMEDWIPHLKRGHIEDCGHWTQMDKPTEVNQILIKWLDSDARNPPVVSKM

[2] = human liver microsomal metabolic stability; type: in vitro ADME; conditions: both, human liver microsomes
[3] = target: T3, fatty acid amide hydrolase (FAAH) (Homo sapiens, UniProt O00519); assay: FAAH inhibition assay, substrate OMP; type: biochemical
T3 sequence (O00519 1-579): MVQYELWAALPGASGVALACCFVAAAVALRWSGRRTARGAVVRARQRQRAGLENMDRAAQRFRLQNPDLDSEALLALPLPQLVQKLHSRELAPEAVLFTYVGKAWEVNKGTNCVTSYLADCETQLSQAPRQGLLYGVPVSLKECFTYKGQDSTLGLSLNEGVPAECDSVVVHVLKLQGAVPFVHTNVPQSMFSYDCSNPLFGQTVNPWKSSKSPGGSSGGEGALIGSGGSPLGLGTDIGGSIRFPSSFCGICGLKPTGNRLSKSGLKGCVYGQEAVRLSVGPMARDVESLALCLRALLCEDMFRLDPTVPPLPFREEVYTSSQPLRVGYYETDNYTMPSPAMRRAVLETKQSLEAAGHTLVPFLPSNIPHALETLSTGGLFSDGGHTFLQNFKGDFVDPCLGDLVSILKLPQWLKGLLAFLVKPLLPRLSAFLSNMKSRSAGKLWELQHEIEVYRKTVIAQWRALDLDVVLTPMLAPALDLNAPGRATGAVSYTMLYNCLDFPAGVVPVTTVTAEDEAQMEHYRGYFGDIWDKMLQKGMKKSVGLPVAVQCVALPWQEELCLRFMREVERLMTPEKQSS
How it was run: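 FAAH activity was followed fluorimetrically (excitation 303 nm, emission 394 nm) at 37 °C using N-(6-methoxypyridin-3-yl)octanamide (OMP) at a final concentration of 50 μM. The reaction buffer was 0.1 M sodium phosphate, pH 8, containing 0.1 mg/mL BSA. Each experiment was run in triplicate, and values are given as average ± SD.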

[4] = cited from earlier work
[5] = apparent intrinsic clearance, CLint = k/P

For Cc1ccc(S(=O)(=O)N2CCC(C(=O)Nc3ccc4cc(C(=O)O)ccc4c3)CC2)c(C)c1 [Compound 3, 6-(1-((2,4-dimethylphenyl)sulfonyl)piperidine-4-carboxamido)-2-naphthoic acid], the IC50 (rat sEH enzyme) was 0.141 ± 0.02 µM, the half-life [1] was 0.433 h and the microsomal CLint [1, 5] was 53.3 µL/min/mg. For the same molecule, the IC50 (Human sEH) was 0.085 µM, the half-life [2] was 3.1 h and the microsomal CLint [2] was 7.5 µL/min/mg. The IC50 [3] was 23 µM and the “CLint, app (human liver microsomes), previously published value in parenthesis” value [4] was 6.3 µL/min/mg.

With [2H]c1c([2H])c(S(=O)(=O)N2CCC(C(=O)Nc3ccc4cc(C(=O)O)ccc4c3)CC2)c(C([2H])([2H])[2H])c([2H])c1C([2H])([2H])[2H] [Compound 3i, 6-(1-((2,4-bis(methyl-d3)phenyl-3,5,6-d3)sulfonyl)piperidine-4-carboxamido)-2-naphthoic acid] the “CLint, app (rat liver microsomes)” value [1, 5] was <23.1 µL/min/mg, the half-life [1] was > 1 h and the microsomal CLint [1, 5] was ~20 µL/min/mg. The IC50 (Human sEH) was 0.106 µM, the half-life [2] was > 4 h and the microsomal CLint [2] was < 5.8 µL/min/mg. For the same molecule, the IC50 [3] was 8.8 µM.
